Assay outcomes deposited in PubChem BioAssay by several laboratories.
This is a sample that favours compounds with a hit; in the whole collection about 1.8% have one here.
STAT3 act-1: IL-6 driven STAT3 reporter potentiators, primary screen, U3A cells, luciferase, luminescence, MLSCN library. IL-6 STAT3-luciferase reporter; 100% = signal with IL-6 EC80 alone. activation (% of control), % at 5.6 µM. 190,000 compounds, 0.91% hits;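 active = activation above the screen-wide mean of compound activation plus 3 SD, cut at about 130% in these data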
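Material: STAT3-luciferase reporter U3A cells. Controls: IL-6-treated wells, 100% activation. Read-out: % activation versus median of IL-6-stimulated wells. Probe or stimulus: IL-6 stimulus at 33 ng/mL final. Timing: compound 1 h, then IL-6 6 h at 37 °C. Signal: reporter luminescence signal.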
PPC-1+TRAIL kill: compounds killing PPC-1 cancer cells with TRAIL present, primary screen, TRAIL potentiator project, ATPLite luminescence, uHTS; PPC-1 cells + TRAIL, ATPLite viability luminescence; AID 1443, 2008; cell killing (% activity), % at 4 µM or 5 µM; 220,000 compounds, 0.41% hits;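 active = cell killing above 50% in the first pass at 4 µM, then a duplicate retest at 5 µM averaging 50% or more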
C8 TRAIL sens: viability loss with TRAIL in NB7+C8 cells, primary screen, TRAIL sensitizer project, cell-based, ATPlite luminescence; inhibition (viability loss, TRAIL sensitization), % at 10 µM; 360,000 compounds, 1% hits; AID 624354, 2012;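 active = compounds causing at least 50% loss of cell viability in the single-dose screen, relative to plate controls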
STAT1 inh-1: STAT1 signaling inhibitors, primary screen, cell-based, HTS, luciferase reporter; NIH 3T3 STAT1-luciferase reporter, IFN-gamma, luminescence; inhibition, % at 5.5 µM; 200,000 compounds, 0.35% hits;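 active = inhibition above a set limit, the mean inhibition across all tested compounds plus 3 SD, cut at about 34% in these data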
STAT3 inh-1: IL-6 driven STAT3 reporter inhibitors, primary screen, U3A cells, luciferase, luminescence, MLSCN library; 190,000 compounds, 0.89% hits; IL-6 STAT3-luciferase reporter; host cell line lacks STAT1; inhibition, % at 5.5 µM; AID 862, 2007;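 active = inhibition above the mean inhibition across all screened compounds plus 3 SD, cut at about 44% in these data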
STAT3 inh-2: STAT3 reporter inhibitors, retest of hits, confirmation, U3A cells, luciferase, luminescence; shares compounds with STAT3 inh-1; IL-6 STAT3 luciferase reporter; cell line lacks STAT1; inhibition, % at 5.7 µM; 1,200 compounds, 45% hits; AID 1265, 2008;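 active = inhibition above the hit cutoff computed for the primary STAT3 screen, cut at about 44% in these data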
NFkB inh STAT3ct: NF-kB reporter inhibitors in human cells, confirmation, counter-screen for STAT3 inhibitor project, cell-based, HEK293T, luciferase, TNF-alpha stimulus. inhibition, % at 5.7 µM. TNF-alpha induced. AID 1308, 2008. shares compounds with STAT3 inh-1. 1,200 compounds, 36% hits;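 active = inhibition above the mean of solvent-only control wells plus 3 SD, cutoff set per campaign, cut at about 13% in these data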
STAT1 inh STAT3c: STAT1 reporter inhibitors, IFN-gamma induced, confirmation, counter-screen for STAT3 inhibitor project, cell-based, NIH 3T3, luciferase luminescence; shares compounds with STAT3 inh-1; NIH 3T3 STAT1-luciferase reporter; inhibition, % at 5.7 µM; 1,200 compounds, 27% hits; AID 1317, 2008;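 active = inhibition above the mean plus 3 SD of solvent-only control wells, limit set per screening run, cut at about 16% in these data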
STAT3 act-2: STAT3 reporter potentiators, retest of hits, confirmation, U3A cells, luciferase, luminescence. shares compounds with STAT3 act-1. IL-6 potentiation; U3A cells lack STAT1; 100 means same as IL-6 alone. potentiation (% of control), % at 5.7 µM. 1,200 compounds, 64% hits. AID 1267, 2008;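 active = percent activation of the STAT3 luciferase reporter above a set limit taken from the earlier primary screen, cut at about 130% in these data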
NFkB act STAT3ct: NF-kB reporter activators in human cells, counter-screen for STAT3 activator project; 1,200 compounds, 11% hits; activation (% of control), % at 5.7 µM; shares compounds with STAT3 act-1; AID 1309, 2008; NF-kappaB reporter activation; in the data active = activation above about 120%;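 also: reporter induced by TNF-alpha stimulation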
STAT1 act STAT3c: STAT1 reporter activators, IFN-gamma induced, counter-screen for STAT3 activator project, cell-based, NIH 3T3, luciferase luminescence. shares compounds with STAT3 act-1. NIH 3T3 STAT1-luciferase reporter. activation (% of control), % at 5.7 µM. 1,200 compounds, 13% hits. AID 1318, 2008;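 active = activation above the solvent-only control well mean plus 3 SD, set per screening run, cut at about 120% in these data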
STAT1 inh-2: STAT1 signaling inhibitors, confirmation, cell-based, HTS, luciferase reporter; shares compounds with STAT1 inh-1; NIH 3T3 STAT1-luciferase reporter, IFN-gamma, luminescence; 200 compounds, 55% hits; inhibition, % at 5.5 µM;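 active = triplicate mean inhibition exceeding the hit cutoff computed for the primary STAT1 screen, cut at about 35% in these data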
NFkB inh: NF-kB reporter inhibitors, TNF-alpha stimulated, counter-screen for STAT1 inhibitor project, cell-based, HEK293T, luciferase luminescence; TNF-alpha induced; 200 compounds, 30% hits; shares compounds with STAT1 inh-1; inhibition, % at 5.7 µM; AID 1303, 2008;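 active = inhibition above the mean of solvent-only control wells plus 3 SD of those wells, cut at about 15% in these data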
STAT3 inh STAT1c: STAT3 reporter inhibition by STAT1 hits, counter-screen for STAT1 inhibitor project, U3A cells, luciferase, luminescence, triplicate; shares compounds with STAT1 inh-1; IL-6 STAT3 luciferase reporter; cells lacking STAT1; inhibition, % at 5.7 µM; 200 compounds, 20% hits; AID 1310, 2008;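 active = inhibition above the mean of solvent-only control wells plus 3 SD, set per campaign, cut at about 25% in these data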
PPC1 cytotox: cytotoxicity in PPC-1 cells, confirmation, cytotoxicity control for TRAIL apoptosis potentiator project, cell-based, ATP content luminescence. shares compounds with PPC-1+TRAIL kill. PPC-1 viability, ATPlite luminescence, overnight. cytotoxicity, % at 5 µM. 1,200 compounds, 50% hits. AID 1447, 2008;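 active = reconfirmed compounds whose average cytotoxicity reaches 50% or more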
Numbers stand for hits; 0 = inactive; - = no result given.

SMILES	STAT3 act-1	PPC-1+TRAIL kill	C8 TRAIL sens	STAT1 inh-1	STAT3 inh-1	others
O=C(C1CCN(c2nc3ccc(Br)cc3s2)CC1)N1CCC2(CC1)OCCO2	0	0	0	0	63	STAT3 inh-2=66;NFkB inh STAT3ct=0;STAT1 inh STAT3c=0
COC(=O)C1=C(c2c(C)noc2C)C[C@@H]2CC[C@H]1N2C(=O)NCc1ccco1	-	-	0	-	-
CCC(=NCCc1c[nH]c2ccccc12)c1c(O)n(-c2ccc(C)cc2)c(=O)[nH]c1=O	0	0	0	0	0
CCOc1ccc(-n2c(-c3cccs3)nc3ccccc3c2=O)cc1	0	0	0	0	0
Cc1cc(C)cc(N2C(=O)NC(=O)/C(=C\c3cccn3-c3ccc(Cl)cc3)C2=O)c1	0	0	0	38	0	STAT1 inh-2=0;NFkB inh=0;STAT3 inh STAT1c=0
CC(=O)c1cn(Cc2ccccc2C#N)c2ccccc12	0	0	0	0	66	STAT3 inh-2=75;NFkB inh STAT3ct=29;STAT1 inh STAT3c=21
CCC(CC)NCc1c[nH]c2ccccc12	146	0	0	0	0	STAT3 act-2=163;NFkB act STAT3ct=0;STAT1 act STAT3c=0
CN1Cc2c(c(C#N)c(N)n(C)c2=S)CC1(C)C	0	0	0	0	0
C[C@H]1CN([C@@H](C)CO)C(=O)CCCn2nncc2CO[C@@H]1CN(C)C(=O)Oc1ccccc1	-	-	0	-	-
Cc1ccc(CN2CCCC(C(=O)c3sccc3C)C2)o1 (stereo not given)	0	0	0	0	0
CCn1nc(/C=C/c2ccccc2)nc2c(=O)n(C)c(=O)nc1-2	0	0	0	86	74
c1ccc2c(CN3CCN(C4CCCCC4)CC3)c[nH]c2c1	166	0	0	0	0	STAT3 act-2=146;NFkB act STAT3ct=0;STAT1 act STAT3c=0
C1CC2OC2CC1C1CO1 (stereo not given)	-	-	0	-	-
CCn1nc(-c2cccs2)nc2c(=O)n(C)c(=O)nc1-2	-	0	95	-	-
CC(C)[C@H]1C(=O)O[C@H](C(C)C)C(=O)N(C)[C@@H](C(C)C)C(=O)O[C@H](C(C)C)C(=O)N(C)[C@@H](C(C)C)C(=O)O[C@H](C(C)C)C(=O)N1C	-	0	53	47	-	STAT1 inh-2=0;NFkB inh=0;STAT3 inh STAT1c=0
c1ccc2c(CN3CCCCCCC3)c[nH]c2c1	153	0	0	0	0	STAT3 act-2=149;NFkB act STAT3ct=0;STAT1 act STAT3c=0
COc1ccc(-n2nnnc2C(CCc2ccccc2)N2CCC(n3c(=O)[nH]c4ccccc43)CC2)cc1 (stereo not given)	-	-	90	-	-
CCC(c1nnnn1-c1ccc(OC)cc1)N1CCC(n2c(=O)[nH]c3ccccc32)CC1 (stereo not given)	-	-	0	-	-
Cc1ccc(-c2nc3ccccc3c(=O)n2-c2ccncc2)cc1	0	0	0	0	0
CC(=O)O[C@@H]1CC[C@]2(C)C3CC[C@]4(C)C(=O)[C@H](O)CC4C3[C@@H](OC(C)=O)C[C@H]2C1 (stereo not given in full)	-	-	0	-	-
CC12CCC(=O)CC1CCC1C2C(=O)CC2(C)C1CCC2(C)O (stereo not given)	-	-	0	-	-
C=CCn1c(O)c(/C=C2/C=CC=N2)c(=O)[nH]c1=O	0	0	0	0	0
CC1(C(O)(C#CCN2CCCCC2)c2ccccc2)CCCC1 (stereo not given)	0	0	0	0	0
O=c1[nH]c(=O)n(Cc2ccccc2Cl)c(O)c1/C=C1/C=CC=N1	139	0	0	0	0	STAT3 act-2=0;NFkB act STAT3ct=0;STAT1 act STAT3c=0
Cc1nn(CC(C)C)c(Cl)c1C(=O)NC1CCCC1	-	-	0	-	-
SMILES	STAT3 act-1	PPC-1+TRAIL kill	C8 TRAIL sens	STAT1 inh-1	STAT3 inh-1	others
CC(C)S(=O)(=O)N1Cc2ccccc2-n2nncc2C1	-	-	0	-	-
O=C1NC(=O)N(c2ccccc2)C(=O)/C1=C/c1coc2ccc(O)cc2c1=O	-	0	0	-	-
C[C@@H]1O[C@@H](O[C@H]2C[C@@H](O)[C@]3(CO)[C@H]4[C@H](O)C[C@]5(C)[C@@H](C6COC(=O)C6)CC[C@]5(O)[C@@H]4CC[C@]3(O)C2)[C@H](O)[C@H](O)[C@H]1O (stereo not given in full)	0	61	0	0	56	STAT3 inh-2=0;NFkB inh STAT3ct=0;STAT1 inh STAT3c=0;PPC1 cytotox=63
O=c1c2ccccc2nc(-c2ccc(-c3ccccc3)cc2)n1-c1ccncc1	144	0	0	0	0	STAT3 act-2=134;NFkB act STAT3ct=0;STAT1 act STAT3c=0
Cc1cc(C)cc(N2C(=O)NC(=O)/C(=C\c3cccn3-c3ccccc3)C2=O)c1	0	0	0	0	0
CCC(=NCCc1c[nH]c2ccccc12)c1c(O)n(C)c(=O)n(C)c1=O	0	0	0	0	44	STAT3 inh-2=47;NFkB inh STAT3ct=0;STAT1 inh STAT3c=20
